Laboratory results as given in ChEMBL document CHEMBL4043182, “On the synthesis of quinone-based BODIPY hybrids: New insights on antitumor activity and mechanism of action in cancer cells” (Bioorg Med Chem Lett, 2017).
The source made the active and inactive calls. No cut-off for these calls is given here.

Experiments:
[1] = tested on: PC-3; assay: Induction of oxidative stress in human PC3 cells assessed as total GSH levels at 5 uM treated 24 hrs post NAC addition measured after 24 hrs by spectrophotometric analysis (reference value: 3.04 +/- 0.51 microg/mg); format: functional
Summary of the method: (§1)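 Cells were pretreated 24 h with 5 mM NAC, then exposed 24 h to test compound at 5 µM. Controls received 0.1% DMSO. Extracts were prepared by sonication and HClO4 precipitation, then neutralized with KOH. Total glutathione was read by DTNB/glutathione reductase/NADPH rate at 412 nm. GSSG was measured after 4-vinylpyridine (0.1%, 1 h, RT) and GSH derived by difference. Values are normalized to protein, triplicates, three independent runs.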

[2] = tested on: SF-295; assay: Antiproliferative activity against human SF295 cells after 72 hrs by MTT assay; format: functional, cell-based; conditions: SF-295, 72 h
Summary of the method: (§2)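 MTT reduction: cancer lines plated at 0.7×10^5 to 0.3×10^6 cells/well, V79 and L929 fibroblasts at 0.5×10^5 cells/well. Compounds in DMSO (0.1%) were given for 24 h at 0.04–40.92 µM or 72 h at 0.04–8.19 µM. Fresh medium with 0.5 mg/mL MTT was added for 3 h, then formazan was dissolved in DMSO and read at 595 nm as % of control. IC50 came from nonlinear regression with 95% CI. Doxorubicin (0.001–1.06 µM) was the positive control. Triplicate, ≥3 repeats.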

[3] = tested on: SW-620; assay: Antiproliferative activity against human SW620 cells after 72 hrs by MTT assay; format: functional, cell-based; conditions: SW-620, 72 h; summary of the method: as §2
[4] = tested on: V79; assay: Antiproliferative activity against chinese hamster V79 cells after 72 hrs by MTT assay; format: cell-based; conditions: Cricetulus griseus, V79, 72 h; summary of the method: as §2
[5] = tested on: PC-3; assay: Induction of lipid peroxidation in human PC3 cells assessed as increase in MDA levels at 2.5 to 10 uM after 24 hrs in absence of NAC by TBARS assay; format: functional, cell-based
Summary of the method: (§3)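 TBARS: cells were exposed 24 h, with or without 24 h prior 5 mM NAC, and lysed in Tris-HCl. Lysate was heated with TCA/0.25 M HCl and 6.7 mg/mL TBA for 15 min at 100 °C, centrifuged, and read at 532 nm. Hydrolyzed tetramethoxypropane served as standard, with values normalized to protein. H2O2 (10 µM) was the positive control. Three independent experiments in triplicate; ANOVA/Tukey.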

[6] = tested on: SF-295; assay: Induction of lipid peroxidation in human SF295 cells assessed as increase in MDA levels at 2.5 to 10 uM treated 24 hrs post NAC addition measured after 24 hrs by TBARS assay; format: functional, cell-based; summary of the method: as §3
[7] = tested on: HCT-116; assay: Induction of lipid peroxidation in human HCT116 cells assessed as increase in MDA levels at 2.5 to 10 uM treated 24 hrs post NAC addition measured after 24 hrs by TBARS assay; format: functional, cell-based; summary of the method: as §3
[8] = tested on: L929; assay: Induction of lipid peroxidation in mouse L929 cells assessed as increase in MDA levels at 2.5 to 10 uM treated 24 hrs post NAC addition measured after 24 hrs by TBARS assay; format: cell-based; conditions: l929, 24 h; summary of the method: as §3
[9] = tested on: PC-3; assay: Induction of oxidative stress in human PC3 cells assessed as total intracellular thiol levels at 5 uM after 24 hrs by spectrophotometric analysis (reference value: 4.23 +/- 0.75 microg/mg); format: functional
[10] = tested on: PC-3; assay: Induction of oxidative stress in human PC3 cells assessed as total GSH levels at 5 uM after 24 hrs by spectrophotometric analysis (reference value: 3.04 +/- 0.51 microg/mg); format: functional
[11] = tested on: PC-3; assay: Induction of oxidative stress in human PC3 cells assessed as GSH to GSSG ratio at 5 uM treated 24 hrs post NAC addition measured after 24 hrs by spectrophotometric analysis (reference value: 2.69 +/- 0.21 microg/mg); format: functional; summary of the method: as §1
[12] = tested on: SF-295; assay: Induction of oxidative stress in human SF295 cells assessed as total GSH levels at 5 uM treated 24 hrs post NAC addition measured after 24 hrs by spectrophotometric analysis (reference value: 3.16 +/- 0.21 microg/mg); format: functional; summary of the method: as §1
[13] = tested on: SF-295; assay: Induction of oxidative stress in human SF295 cells assessed as GSH to GSSG ratio at 5 uM after 24 hrs by spectrophotometric analysis (reference value: 2.34 +/- 0.56 microg/mg); format: functional
[14] = tested on: HCT-116; assay: Induction of oxidative stress in human HCT116 cells assessed as total intracellular thiol levels at 5 uM treated 24 hrs post NAC addition measured after 24 hrs by spectrophotometric analysis (reference value: 5.02 +/- 0.91 microg/mg); format: functional
[15] = tested on: L929; assay: Induction of oxidative stress in mouse L929 cells assessed as total intracellular thiol levels at 5 uM after 24 hrs by spectrophotometric analysis (reference value: 4.87 +/- 0.25 microg/mg); format: cell-based; conditions: l929, 24 h
[16] = tested on: L929; assay: Induction of oxidative stress in mouse L929 cells assessed as GSH to GSSG ratio at 5 uM after 24 hrs by spectrophotometric analysis (reference value: 3.55 +/- 0.51 microg/mg); format: cell-based; conditions: l929, 24 h
[17] = tested on: SF-295; assay: Cytotoxicity against human SF295 cells after 24 hrs in presence of GSH-OEt by MTT assay; format: functional, cell-based; conditions: SF-295, 24 h
Summary of the method: (§4)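 24 h MTT exposure (0.04–40.92 µM in 0.1% DMSO), with or without co-treatment with GSH ethyl ester (15 mM) to gauge the ROS contribution. MTT was 0.5 mg/mL for 3 h, with formazan dissolved in DMSO and absorbance at 595 nm expressed as % of control. Triplicate, repeated at least three times.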

[18] = tested on: L929; assay: Cytotoxicity against mouse L929 cells after 24 hrs in presence of GSH-OEt by MTT assay; format: cell-based; conditions: L929, 24 h; summary of the method: as §4
[19] = tested on: PC-3; assay: Geno-toxicity in human PC3 cells assessed as induction of DNA damage at 2.5 to 10 uM after 24 hrs in absence of NAC by alkaline comet assay; format: functional, cell-based
Summary of the method: (§5)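 Alkaline comet assay after 24 h at 2.5, 5 and 10 µM, with or without 24 h pretreatment with 5 mM NAC. Cells were trypsinized and embedded in 0.75% low-melting agarose, then lysed at pH 10, 4 °C, ≥1 h. DNA was unwound 20 min at pH >13 and electrophoresed 20 min at 25 V, 300 mA (0.86 V/cm), then stained with ethidium bromide. 100 cells (2 slides) were scored in classes 0–4 for a damage index. Mean ± SEM, three independent experiments in triplicate.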

[20] = tested on: HCT-116; assay: Geno-toxicity in human HCT116 cells assessed as induction of DNA damage at 2.5 to 10 uM after 24 hrs in absence of NAC by alkaline comet assay; format: functional, cell-based; summary of the method: as §5
[21] = tested on: L929; assay: Geno-toxicity in mouse L929 cells assessed as induction of DNA damage at 2.5 to 10 uM after 24 hrs in absence of NAC by alkaline comet assay; format: cell-based; conditions: l929, 24 h; summary of the method: as §5
[22] = tested on: PC-3; assay: Geno-toxicity in human PC3 cells assessed as induction of DNA damage at 2.5 to 10 uM treated 24 hrs post NAC addition measured after 24 hrs by alkaline comet assay; format: functional, cell-based; summary of the method: as §5
[23] = tested on: SF-295; assay: Geno-toxicity in human SF295 cells assessed as induction of DNA damage at 2.5 to 10 uM treated 24 hrs post NAC addition measured after 24 hrs by alkaline comet assay; format: functional, cell-based; summary of the method: as §5

With `CC1(C)OC2=C(C(=O)C(=O)c3ccccc32)C1n1cc(CNC2=[N+]3C(=C(c4ccccc4)c4ccc(Cl)n4[B-]3(F)F)C=C2)nn1` (stereo not drawn) the Activity [1] was 3.13 µg/mg, the IC50 [2] was 280 nM and the IC50 [3] was 680 nM. For the same compound, the IC50 [4] was 650 nM, the Activity [5] was “Active” and the Activity [6] was “inactive”. The Activity [7] was “inactive”, the Activity [8] was “Non-Toxic” and the Activity [9] was 3.53 µg/mg. For the same compound, the Activity [10] was 1.35 µg/mg, the Activity [11] was 2.88 µg/mg and the Activity [12] was 3.47 µg/mg. The Activity [13] was 0.39 µg/mg, the Activity [14] was 5.12 µg/mg and the Activity [15] was 3.5 µg/mg. The Activity [16] was 0.33, the IC50 [17] was 9810 nM and the IC50 [18] was 12400 nM. For the same compound, the Activity [19] was “Active”, the Activity [20] was “Active” and the Activity [21] was “Toxic”. The Activity [22] was “Active” and the Activity [23] was “Active”.
